D1 mod = D1 CRE-luciferase signal change, two-sided – cell-based, HEK293 D1, dopamine EC30, D1 allosteric modulator project, primary screen; B-score at 10 µM; dopamine EC30 potentiation; actives deviate in either direction; AID 641, 2007; 58,000 tested, 5.9% active; D(1A) dopamine receptor (Homo sapiens), P21728;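 active = luminescence count or its row- and column-corrected plate score outside the 99.7% band of the plate's sample wells, on either side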
Jurkat viability = cytotoxicity toward Jurkat T cells, primary screen, cytotoxicity control, cell-based, Jurkat E6.1, 60K MLSMR library. Jurkat E6.1 viability, ATP luminescence, 48 h. inhibition, % at 4 µM. 56,000 tested, 1.2% active;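 active = inhibition above the mean inhibition of all tested compounds plus 3 SD, cut at about 28% in these data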
M1 ag = M1 muscarinic receptor agonists, primary screen, CHO-M1 cells, Fluo-4 calcium, agonist mode | Muscarinic acetylcholine receptor M1 | Fluo-4 calcium fluorescence; stronger effect = higher value | B-score at 10 µM | 64,000 tested, 3% active;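 active = fluorescence rise, raw or as B-score row- and column-corrected plate score, outside the 99.7% band of its plate's samples, either direction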
hDAT+cocaine = changed hDAT dopamine uptake under cocaine IC80, either direction, primary screen, cocaine antagonist project, cell-based, LLC-PK1 hDAT, [14C]-dopamine uptake, MLSMR | B-score at 10 µM | AID 449768, 2010 | LLC-PK1 hDAT cells, [14C]-dopamine uptake with cocaine IC80; actives deviate in either direction | 110,000 tested, 1.3% active;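 active = Z score or B-score, a plate-position-corrected score, falls beyond the plate's 99.7% confidence bounds, in either direction; inactive = both scores lie inside the 99.7% bounds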;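 also: scored against the spread of the other compound wells on the same plate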
Target sequence (Q01959 whole entry, looked up): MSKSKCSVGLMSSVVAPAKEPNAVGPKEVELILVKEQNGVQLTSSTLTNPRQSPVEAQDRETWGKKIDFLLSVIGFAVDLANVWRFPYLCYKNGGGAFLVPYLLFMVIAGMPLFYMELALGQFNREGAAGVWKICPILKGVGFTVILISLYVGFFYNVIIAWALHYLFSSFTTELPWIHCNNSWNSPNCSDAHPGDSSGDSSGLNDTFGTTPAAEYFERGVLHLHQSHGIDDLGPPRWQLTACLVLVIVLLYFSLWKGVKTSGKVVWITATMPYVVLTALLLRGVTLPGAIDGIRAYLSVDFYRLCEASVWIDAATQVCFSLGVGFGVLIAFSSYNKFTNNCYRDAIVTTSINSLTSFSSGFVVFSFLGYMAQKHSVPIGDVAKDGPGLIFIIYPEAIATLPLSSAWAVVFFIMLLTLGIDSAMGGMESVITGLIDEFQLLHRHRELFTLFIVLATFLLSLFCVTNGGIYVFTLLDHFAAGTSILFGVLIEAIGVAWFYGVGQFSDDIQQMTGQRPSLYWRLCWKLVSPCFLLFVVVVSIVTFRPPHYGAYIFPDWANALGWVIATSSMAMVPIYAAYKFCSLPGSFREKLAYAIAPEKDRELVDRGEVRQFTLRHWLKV
M1 antagonist = antagonists of rat M1 muscarinic receptor; AID 628, 2007; B-score at 10 µM; Muscarinic acetylcholine receptor M1 (Rattus norvegicus), P08482; 64,000 tested, 3.4% active; CHO-M1 cells, Fluo-4 calcium, ACh EC80 antagonist mode; stronger effect = lower value;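 active = calcium fluorescence response, raw or row-and-column corrected B-score, differing from the plate sample mean either way at a set confidence level, mostly lower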
HEK293 NFkB inh = inhibitors of PMA/ionomycin-induced NF-kB reporter, primary screen, antigen receptor NF-kB inhibitor project, cell-based, HEK-293 luciferase reporter, luminescence. HEK-293 NF-kB luciferase reporter. inhibition, % at 3 µM. 62,000 tested, 0.21% active;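 active = inhibition above the mean of all tested compounds plus 3 SD, cut at about 40% in these data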;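 also: 0% = stimulated DMSO wells and 100% = 10 µM reference inhibitor 5653914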
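System: NF-kB luciferase reporter HEK-293 cells | Replication: Single test | Control set: DMSO vs reference inhibitor | Evaluation: % inhibition | Schedule: 1 h pretreatment, 16 h stimulation, 37 °C | Probe or stimulus: PMA with ionomycin | Compound dosing: One dose, 3 µM | Detection: Luciferase luminescence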
D1 PAM confirm = D1 receptor positive allosteric modulators, retest, confirmation, cell-based, HEK293 D1, CRE-luciferase, duplicate; shares compounds with D1 mod; dopamine EC30 potentiation; stronger effect = higher value; luminescence at 10 µM; 2,200 tested, 88% active;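 active = luminescence in either of two replicates above the same-plate mean plus 3 SD of the low-dose dopamine control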
D1 ag no DA = D1 receptor agonism without dopamine, confirmation, mechanism study for D1 allosteric modulator project, cell-based, HEK293 D1, CRE-luciferase, secondary assay 1; shares compounds with D1 mod; luminescence, no dopamine; stronger effect = higher value; luminescence at 10 µM; 1,900 tested, 0.8% active; AID 646, 2007; in the data active = luminescence above about 3900
Isoprot counter = counter-screen for D1 modulators: isoproterenol response in HEK293 cells; shares compounds with D1 mod; HEK293 D1 CRE-luciferase, isoproterenol EC30 counter-screen; calls only at 10 µM; 2,200 tested, 63% active; AID 647;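 active = luminescence in either replicate above plate mean of wells with a partly effective reference agonist dose plus 3 SD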;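 also: isoproterenol raises cAMP through native beta-adrenoceptor Gs so signal bypasses D1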
* = called active by the depositor. A selection: hits, their analogues and other compounds. The true share with any hit is near 7.6%.

For CCOC(=O)c1ccccc1NC(=O)CN1CCC(n2nnc3cc(F)ccc32)CC1 the results were D1 mod 0.0889, Jurkat viability -6.4, M1 ag -0.325, M1 antagonist 0.44 and HEK293 NFkB inh 21.8.
For CCOC(=O)Nc1sc(C)nc1-c1ccccc1 the results were D1 mod 3.73*, Jurkat viability 0.2, M1 ag -0.655, hDAT+cocaine -0.313, M1 antagonist 0.705, HEK293 NFkB inh 1.5, D1 PAM confirm 5108, D1 ag no DA 1368 and Isoprot counter inactive.
For CCO[C@H]1OC(C(=O)NCc2nc3ccccc3[nH]2)=C[C@@H](c2ccc(Br)cc2)[C@@H]1CCCO the results were hDAT+cocaine 0.184.
For Cc1c(/C(O)=C2\C(=O)C(=O)N(CCCN(C)C)C2c2ccncc2)cnn1-c1ccccc1 (stereo not drawn) the results were D1 mod -0.0971, Jurkat viability -7.6, M1 ag 1.1, M1 antagonist -1.51 and HEK293 NFkB inh 3.1.
Screening CCC(C)n1cnc2c(c1=O)c1nc3ccccc3nc1n2Cc1ccc2c(c1)OCO2 (stereo not drawn) returned D1 mod 9.83*, Jurkat viability -1.6, M1 ag 0.254, hDAT+cocaine 4.12*, M1 antagonist -0.509, HEK293 NFkB inh 11.0, D1 PAM confirm 14800*, D1 ag no DA 1636 and Isoprot counter active.
Cc1ccc(CN(C(=O)Cn2nnc3ccccc32)C(C(=O)NCc2ccco2)c2ccc(C)o2)cc1 (stereo not drawn) was read as hDAT+cocaine -0.927.
`COc1ccc(CCNS(=O)(=O)c2ccccc2)cc1OC` gave D1 mod 4.18*, Jurkat viability 1.4, M1 ag -0.0557, hDAT+cocaine 0.06, M1 antagonist -0.373, HEK293 NFkB inh 11.4, D1 PAM confirm 15812*, D1 ag no DA 2400 and Isoprot counter active.
For CCOc1ccc(C(=O)N(Cc2ccc(OC)cc2)Cc2cc3cc(OC)ccc3[nH]c2=O)cc1 the results were hDAT+cocaine -0.674.
Screening COc1ccc(-c2oc3ncnc(N)c3c2-c2ccccc2)cc1 returned hDAT+cocaine -0.761.
`COc1ccccc1NC(=O)CC1Nc2ccccc2NC1=O` (stereo not drawn) gave D1 mod 3.65*, Jurkat viability 8.3, M1 ag -0.645, hDAT+cocaine 0.185, M1 antagonist 0.107, HEK293 NFkB inh 11.1, D1 PAM confirm 6444*, D1 ag no DA 1504 and Isoprot counter inactive.
`CCOc1ccc(-c2[nH]ncc2-c2ccc(OC)c(OC)c2)c(O)c1` gave D1 mod 5.23*, Jurkat viability 91.5*, M1 ag 0.501, hDAT+cocaine 0.882, M1 antagonist 0.0435, HEK293 NFkB inh 33.0, D1 PAM confirm 13188*, D1 ag no DA 1944 and Isoprot counter active.
Screening N#Cc1nc(-c2cccs2)oc1NCc1ccc(Cl)cc1 returned D1 mod 8.31*, Jurkat viability 3.5, M1 ag -0.00973, hDAT+cocaine 0.0323, M1 antagonist -0.268, HEK293 NFkB inh 11.5, D1 PAM confirm 9676*, D1 ag no DA 1684 and Isoprot counter active.
For COc1cc(C(=O)OCC(=O)N2CCCC2)cc(OC)c1OC the results were D1 mod -0.0157, Jurkat viability 2.5, M1 ag 0.784, hDAT+cocaine 0.591, M1 antagonist -0.242 and HEK293 NFkB inh 5.2.
For CCOC(=O)N1CCC(N2Cc3cccc(C(=O)NCc4ccc(C)cc4)c3C2=O)CC1 the results were D1 mod 0.865, Jurkat viability 0.3, M1 ag 0.469, hDAT+cocaine 0.156, M1 antagonist 0.356 and HEK293 NFkB inh -6.3.
`COC(=O)[C@H](CCSC)NC(=O)NCc1cccs1` gave D1 mod 0.158, Jurkat viability 0.1, M1 ag -0.278, hDAT+cocaine -0.667, M1 antagonist 0.0761 and HEK293 NFkB inh 18.5.
COC(=O)c1ccccc1NC(=O)CN1CCN(C(=O)c2ccco2)CC1 was read as D1 mod 3.19*, Jurkat viability 4.8, M1 ag -0.212, hDAT+cocaine -0.0448, M1 antagonist -0.305, HEK293 NFkB inh 2.9, D1 PAM confirm 8328, D1 ag no DA 1732 and Isoprot counter inactive.
For COc1cccc(-c2nnc(NC(=O)c3ccc(S(=O)(=O)N4CC(C)OC(C)C4)cc3)o2)c1 (stereo not drawn) the results were D1 mod 2.83*, Jurkat viability 4.0, M1 ag 1.05, M1 antagonist 0.255, HEK293 NFkB inh 28.7, D1 PAM confirm 5492, D1 ag no DA 1692 and Isoprot counter inactive.
`Fc1cccc(Cl)c1Cn1nnc(-c2ccc3c(c2)OCO3)n1` gave D1 mod 0.0576, Jurkat viability -2.1, M1 ag 0.07, hDAT+cocaine -2.45, M1 antagonist 0.503 and HEK293 NFkB inh -27.4.
For N#CCc1nc2c3c4c(sc3ncn2n1)CCCC4 the results were D1 mod 9.55*, M1 ag 0.00866, hDAT+cocaine -0.153, M1 antagonist 0.826, D1 PAM confirm 11284*, D1 ag no DA 1556 and Isoprot counter active.
Screening O=C1CC(c2cccs2)c2cc3c(cc2N1)OCCO3 (stereo not drawn) returned D1 mod 7.02*, Jurkat viability 4.4, M1 ag -1.58, hDAT+cocaine -0.0314, M1 antagonist 0.15, HEK293 NFkB inh 7.5, D1 PAM confirm 10536*, D1 ag no DA 1296 and Isoprot counter inactive.
`O=C(c1cc2ccccc2c(=O)o1)N1CCCc2ccccc21` gave D1 mod 0.0787, Jurkat viability 2.5, M1 ag -1.07, hDAT+cocaine -0.542, M1 antagonist -0.32 and HEK293 NFkB inh 13.6.
For CCOC(=O)c1c(N)nn(C(=O)CC)c1-c1ccccc1 the results were D1 mod 13*, Jurkat viability -1.8, M1 ag 1.19, hDAT+cocaine -0.336, M1 antagonist -0.537, HEK293 NFkB inh 8.6, D1 PAM confirm 17424*, D1 ag no DA 1468 and Isoprot counter active.
Screening C/C(=C/C=N/Nc1nc(N2CCCCC2)nc(N2CCCCC2)n1)c1ccccc1 returned hDAT+cocaine -0.555.

High-throughput results deposited in PubChem by several laboratories.
